A selection: hits, their analogues and other compounds. The true share with any hit is near 3.5%.
RGS4 block – human RGS4 inhibition. HEK293 M3R/RGS4 inducible, Fluo-4 calcium flux; stronger effect = higher value; triggered by carbachol at its EC20. B-score at 10 µM. 310,000 compounds, 0.45% hits;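 active = B-score, a plate-corrected calcium signal, over three deviations above library mean, with baseline fluorescence within five deviations of library mean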;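 also: RGS4 expression induced by doxycycline in cells with stable M3 receptor; B-score is computed from the integrated fluorescence ratio over baseline after carbachol; higher B-score means a larger calcium signal and so more RGS4 inhibition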
Target sequence (P49798 whole entry, looked up): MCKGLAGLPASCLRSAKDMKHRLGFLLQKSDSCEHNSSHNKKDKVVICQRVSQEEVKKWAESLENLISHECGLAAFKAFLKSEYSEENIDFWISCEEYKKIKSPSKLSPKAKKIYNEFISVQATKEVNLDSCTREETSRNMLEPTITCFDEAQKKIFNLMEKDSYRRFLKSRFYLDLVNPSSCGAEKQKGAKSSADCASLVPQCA
MrgX1 allo act – allosterically activates human MrgX1 receptor signaling; Q96LB2; MrgX1-HEK293, Fluo-4 calcium flux, FDSS; stronger effect = higher value; B-score at 10 µM; 310,000 compounds, 0.63% hits; AID 588675;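 active = plate-corrected calcium response at least 3 library SD above typical, normal starting fluorescence, not activating the receptor alone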;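 also: compound read alongside a low EC10 to EC30 dose of BAM8-22 agonist; peak minus trough fluorescence over baseline measured at the second addition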
Target sequence (Q96LB2 whole entry, looked up): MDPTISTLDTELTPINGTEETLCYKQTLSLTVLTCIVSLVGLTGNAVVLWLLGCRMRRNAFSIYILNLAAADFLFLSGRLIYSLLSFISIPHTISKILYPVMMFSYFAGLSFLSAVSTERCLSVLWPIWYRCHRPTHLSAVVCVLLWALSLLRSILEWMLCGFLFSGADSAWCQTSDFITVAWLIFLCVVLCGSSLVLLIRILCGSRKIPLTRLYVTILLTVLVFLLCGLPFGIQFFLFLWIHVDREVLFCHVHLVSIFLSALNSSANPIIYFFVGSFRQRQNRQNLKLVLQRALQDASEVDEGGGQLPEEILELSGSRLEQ
RGS4 pot – potentiators or activators of RGS4. 310,000 compounds, 0.92% hits. B-score at 10 µM. HEK293 M3R/inducible RGS4, carbachol calcium flux Fluo4; stronger effect = lower value;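 active = B-score of the integrated calcium signal more than 4 SD below the library mean, with starting fluorescence not abnormally high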;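 also: negative B-score means reduced calcium response which marks RGS4 activation or potentiation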
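System – HEK293 FlpIn-TREx cells, stable M3R, doxycycline-inducible RGS4 · Reagent – ECmax carbachol challenge · Times – compound preincubation 20 min at room temperature before agonist · Technique – Fluo4 fluorescence kinetic imaging of calcium · Measure – B score of integrated Fluo4 ratio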
MrgX1 antag – human MrgX1 receptor antagonism, primary screen | Q96LB2 | MRGX1-HEK293 calcium flux, Fluo-4, BAM8-22 antagonism; stronger effect = lower value | B-score at 10 µM | 310,000 compounds, 1.3% hits | AID 588676;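 active = calcium-response B-score plate-corrected more than 3 library SD below zero, starting fluorescence within 5 deviations, no agonist response on first addition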;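 also: peak minus trough fluorescence over baseline after final BAM8-22 challenge near maximal dose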
MrgX1 ag – agonists of human MrgX1 receptor; Q96LB2; MrgX1-HEK293 cells, Fluo-4 calcium fluorescence, agonist mode; stronger effect = higher value; B-score at 10 µM; 310,000 compounds, 0.44% hits; AID 588627;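 active = calcium response B-score plate-corrected fluorescence ratio at least 3 library SD, with starting fluorescence B-score inside 5 SD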
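System: HEK293 cells stably expressing human MrgX1 receptor; Dosing: test compound in the initial addition of three; Schedule: overnight plating, then 30 min 37 °C plus 30 min room-temperature dye loading; Detection: kinetic calcium dye fluorescence, Fluo-4 NW; Controls: per-plate positive and negative controls for Z′ factor.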
MrgX1 PAM conf – human MrgX1 positive allosteric modulation, re-confirmation; 1,200 compounds, 13% hits; shares compounds with MrgX1 allo act; activation (ratio percentage), % at 10 µM; MrgX1-HEK293, Fluo-4 calcium fluorescence, FDSS;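 active = ratio at least 3 SD above the weak peptide control, stable starting fluorescence, no direct agonism earlier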;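 also: compound followed by low BAM8-22 agonist challenge near EC20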
HEK293 Ca flux – activity in parental HEK293 cells lacking MrgX1; fluorescence ratio F(max-min)/F0 at 10 µM; AID 624111; Fluo-4 calcium fluorescence, FDSS; 4,000 compounds, 2% hits; shares compounds with MrgX1 antag;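 active = duplicate-averaged calcium fluorescence ratio at least three times the standard deviation of buffer wells, a nonspecific response in parental cells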
HEK293 Ca counter – activity in parental HEK293 cells without MrgX1; shares compounds with MrgX1 antag; parental HEK293 calcium flux, Fluo-4 fluorescence ratio; stronger effect = higher value; fluorescence ratio F(max-min)/F0 at 10 µM; 4,000 compounds, 0.4% hits; AID 624114;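 active = calcium fluorescence ratio, averaged over duplicates, at least 3 SD of the buffer-well ratio, meaning a nonspecific response in receptor-free cells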;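 also: untransfected parental HEK293 lacking MrgX1 used as counterscreen for MrgX1 allosteric activators; fluorescence change taken during the second addition on a kinetic imager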
HEK293 Ca cntr2 – MrgX1 activator counter-screen hit in parental HEK293 cells | shares compounds with MrgX1 antag | Fluo-4 calcium fluorescence (FDSS); stronger effect = higher value | 4,000 compounds, 8.7% hits | fluorescence ratio F(max-min)/F0 at 10 µM;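 active = calcium fluorescence ratio at least three times the spread of buffer wells, meaning a non-specific response in parental cells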
An asterisk follows results filed as active; i = inactive; x = no result given.

SMILES | RGS4 block | MrgX1 allo act | RGS4 pot | MrgX1 antag | MrgX1 ag | MrgX1 PAM conf | HEK293 Ca flux | HEK293 Ca counter | HEK293 Ca cntr2
CSc1ncccc1C(=O)NNc1cc(Cl)ccc1Cl | i | i | i | i | i | x | x | x | x
CCOC(=O)c1sc(NC(=O)c2ccccc2C(=O)O)c(C(=O)OCC)c1C | i | 13* | i | i | i | i | i | i | i
COc1cccc2c1OCC/C2=N\NC(=O)C(C)Oc1ccc([N+](=O)[O-])cc1 (stereo unspecified) | i | i | i | i | i | x | x | x | x
CNC(=O)CC1C(=O)N(c2ccc(Cl)cc2)C(=S)N1CCc1ccc(OC)c(OC)c1 (stereo unspecified) | i | 10* | i | i | i | i | i | i | i
C=CCn1c(=O)c(C(=O)Nc2ccccc2S(N)(=O)=O)c(O)c2ccccc21 | i | 8.4* | i | i | i | i | i | i | i
CC(CN1CCOCC1)OC(=O)C(C)(c1ccccc1)c1ccccc1 (stereo unspecified) | i | i | i | i | i | x | x | x | x
O=C(NC(=S)NC1CCCCC1)c1ccc(F)cc1 | i | 7* | i | i | i | i | i | i | i
O=C1CC(c2ccc3c(c2)OCO3)Sc2nc3ccccc3n21 (stereo unspecified) | i | 7.5* | i | i | i | i | i | i | i
COc1ccc(C(=O)NCC(=O)N2CCCCC2)cc1OC | i | i | i | i | i | x | x | x | x
Cc1nc2ccccc2c(=O)n1CCc1ccc(O)cc1 | i | i | i | i | i | x | x | x | x
CCC(C)c1ccccc1NC(=S)NC(=O)c1ccco1 (stereo unspecified) | i | 7.4* | i | i | i | i | i | i | i
Nc1nc(-c2cc3ccccc3o2)cs1 | i | i | i | i | i | x | x | x | x
O=C(NCCc1cccs1)C1CC(c2c(Cl)cccc2Cl)=NO1 (stereo unspecified) | i | i | i | i | i | x | x | x | x
O=C(NCc1ccccn1)C1CCN(Cc2cnn(-c3ccccc3)c2-n2cccc2)CC1 | i | i | i | i | i | x | x | x | x
CCc1cccc(CC)c1NC(=S)Nc1cccc(Cl)c1Cl | i | 25* | i | i | i | i | i | i | i
Cc1cc(C)n(/N=C/c2cc(Cl)cc(Cl)c2O)c(=O)c1 | i | 21* | i | i | i | i | 0.43* | i | 77*
O=C(Nc1ccc(Br)cc1)C1OCCc2ccccc21 (stereo unspecified) | i | 11* | i | i | i | i | i | i | i
COc1ccc(CCNC(=O)COc2cc(O)c3c(c2)OC(C)(C)CC3=O)cc1OC | i | i | i | i | i | x | x | x | x
CCOC(=O)c1c(-c2ccc(C)cc2)csc1NC(=O)C1CCCO1 (stereo unspecified) | i | 13* | i | i | i | 19%* | i | i | i
COC(=O)c1nnn(-c2nc(N(C)C)nc(N(C)C)n2)c1C | i | i | i | i | i | x | x | x | x
COc1ccc(N2CCN(CC(O)COCc3ccccc3)CC2)cc1 (stereo unspecified) | i | 7.7* | i | i | i | i | i | i | i
CC(=O)NC(=S)Nc1ccc(S(=O)(=O)N(C)Cc2ccccc2)cc1 | i | i | i | i | i | x | x | x | x
OC(CN1CCCCC1)Cn1c2ccc(Cl)cc2c2cc(Cl)ccc21 (stereo unspecified) | i | 6.7* | i | i | i | i | i | i | i
CS(=O)(=O)Cc1ccc(C(=O)NC2CCSc3ccccc32)cc1 (stereo unspecified) | i | i | i | i | i | x | x | x | x
Cc1cc(-n2cnnn2)cc(C)c1S(=O)(=O)N(C)c1ccccc1 | i | i | i | i | i | x | x | x | x
SMILES | RGS4 block | MrgX1 allo act | RGS4 pot | MrgX1 antag | MrgX1 ag | MrgX1 PAM conf | HEK293 Ca flux | HEK293 Ca counter | HEK293 Ca cntr2
Oc1ccc(Oc2ncc(Cl)cc2Cl)cc1 | i | 8.8* | i | i | i | i | i | i | i
CCNC(=O)OCC12CC3CC(CC(C3)C1)C2 | i | 9.8* | i | i | i | i | i | i | i
COc1ccc(C(=O)Oc2cccc(/C=N/NC(N)=S)c2)cc1 | i | i | i | i | i | x | x | x | x
CC(=O)N1c2ccc(S(=O)(=O)N(C)Cc3ccccc3)cc2CC1C (stereo unspecified) | i | 7.2* | i | i | i | i | i | i | i
O=C(c1ccc(OC2CCN(CCc3ccccc3)CC2)cc1)N1CCC(CO)CC1 | i | i | i | i | i | x | x | x | x
CCN1CCN(c2nc(Nc3ccc(NC(C)=O)cc3)nc(Nc3ccc(NC(C)=O)cc3)n2)CC1 | i | 29* | i | i | i | i | i | i | i
COc1cccc(CN2CCNC(=O)C2CC(=O)N(C)C2CCOCC2)c1 (stereo unspecified) | i | i | i | i | i | x | x | x | x
Oc1cc2c(cc1CN1CCN(c3ncccn3)CC1)OCO2 | i | i | i | i | i | x | x | x | x
Cc1ccn2c(NC3CCCC3)c(-c3ccccn3)nc2c1 | i | 12* | i | i | i | i | i | i | i
CCCn1nc2cc(C(=O)NCCc3cccs3)ccc2c1OCC | i | i | i | i | i | x | x | x | x
O=C(CN(C(=O)CNC(=O)c1cccs1)c1ccccc1)NC1CCCCC1 | i | 37* | i | i | i | i | i | i | i
O=C(c1cc2ccccc2o1)N1CCN(c2ccccn2)CC1 | i | i | i | i | i | x | x | x | x
CC1Cc2ccccc2N1C(=O)c1ccc(N2CCCC2)c([N+](=O)[O-])c1 (stereo unspecified) | i | i | i | i | i | x | x | x | x
CCOC(=O)Cc1csc(NC(=S)NC(=O)c2ccc(Cl)cc2)n1 | i | 7* | i | i | i | i | i | i | i
O=C(CCc1nc2ccccc2c(=O)[nH]1)N1CCCc2ccccc21 | i | i | i | i | i | x | x | x | x

Screens deposited in PubChem BioAssay by Johns Hopkins Ion Channel Center.
